Source: PubChem BioAssay
Hits are enriched below; roughly 3.1% of the tested compounds scored in any of these assays.
KCNQ1 act – potentiators or activators of KCNQ1 channel, primary screen, cell-based, thallium flux, high-throughput; Potassium voltage-gated channel subfamily KQT member 1 (Homo sapiens), P51787; CHO-K1 KCNQ1, thallium flux FluxOR fluorescence; hits give high values; B-score at 10 µM; 0.35% of 310,000 active; AID 2648, 2010;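 active means fluorescence ratio B-score, a plate-corrected score, at least three library SD, with initial intensity B-score within 5 SD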
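Test system: CHO-K1 cells stably expressing KCNQ1 / Medium: assay buffer / Also added: depolarizing K+/Tl+ stimulus, K2SO4 and Tl2SO4 each 12.5 mM in 5x stock / Incubation: 90 min dye loading and 20 min compound exposure, both at room temperature / Signal: thallium influx via FluxOR fluorescence, kinetic imaging / Evaluation: B score of baseline-normalized fluorescence ratio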
KCNQ1 inh – inhibitors of human KCNQ1 channel, primary screen, cell-based, thallium flux, high-throughput; AID 2642, 2010; 1.3% of 310,000 active; CHO-K1 KCNQ1, FluxOR thallium flux fluorescence; hits give high values; B-score at 10 µM; Potassium voltage-gated channel subfamily KQT member 1 (Homo sapiens), P51787;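 active means compounds whose thallium flux B-score, printed positive for inhibition, exceeds three library SD while starting fluorescence stays within three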;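 further: channel opened by potassium depolarization with thallium stimulus after 20 min compound exposure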
hERG protect – hERG rescue from dofetilide block, primary screen, cell-based, CHO-hERG, FluxOR thallium flux, dofetilide IC70; Voltage-gated inwardly rectifying potassium channel KCNH2 (Homo sapiens), Q12809; dofetilide IC70 present; activation (rescue from dofetilide block), less the hit threshold, % at 10 µM; AID 1511, 2009; 0.51% of 310,000 active;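 active means activation above the mean of controls blocked by dofetilide plus 5 SD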;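 further: thallium influx through hERG after potassium depolarization seen as dye fluorescence rise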
KCNK9 block – KCNK9 potassium channel inhibitors, primary screen, HEK293 cells, thallium flux; Potassium channel subfamily K member 9 (Homo sapiens), Q9NPC2; FluxOR thallium flux fluorescence; hits give low values; B-score at 10 µM; 1.2% of 310,000 active;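 active means ratio B-score over 3 SD below the library mean, with starting fluorescence within 5 SD of its mean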;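 further: negative B-score means less thallium flux so channel inhibition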
KCNK3 inh – human KCNK3 channel inhibitors, primary screen, CHO cells, FluxOR thallium flux, B-score; B-score at 10 µM; FluxOR fluorescence; hits give low values; 0.84% of 340,000 active; Potassium channel subfamily K member 3 (Homo sapiens), O14649;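 active means B-score under library mean minus 4 SD, starting fluorescence ratio at most library mean plus 5 SD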;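 further: more negative B-score means stronger inhibition of thallium flux through KCNK3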
KCNQ1 inh valid – KCNQ1 potassium channel inhibitors, confirmation, cell-based, Tl flux, duplicate | 93% of 1,600 active | inhibition, % at 10 µM | shares compounds with KCNQ1 inh | KCNQ1 cell line, FluxOR thallium flux fluorescence;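 active means primary screen active, with duplicate mean exceeding buffer control mean plus 3 SD of buffer wells, cut at about 28% in these data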
CHO KCNQ1 ctr – thallium flux effects in parental CHO cells, counter-screen for KCNQ1 inhibitor project, cell-based, Tl flux; shares compounds with KCNQ1 inh; parental CHO-K1, FluxOR thallium flux fluorescence ratio; hits give low values; zero means no signal rise above baseline; fluorescence ratio (Tl flux) at 10 µM; 21% of 1,600 active; AID 588366, 2011;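 active means mean of duplicate thallium-flux fluorescence ratios in parental host cells more than 5 SD below the buffer control mean, cut at about 0.38 in these data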;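 further: ratio is peak minus minimum fluorescence divided by baseline fluorescence; actives read low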
KCNQ1 ephys val – KCNQ1 channel inhibitors, confirmation, orthogonal assay, cell-based, automated electrophysiology; calls only at 10 µM; shares compounds with KCNQ1 inh; KCNQ1-CHO cells, automated patch clamp current; AID 624120, 2012; 20% of 490 active;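 active means KCNQ1 current drop exceeding 3 SD of negative control wells, seen in both duplicate runs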;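 further: steady state current during a 2 s step from -80 to +40 mV; negative values mean current inhibition and positive values mean potentiation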
KCNQ2 spec – KCNQ2 channel inhibition, selectivity assay for KCNQ1 inhibitor project, cell-based; inhibition, % at 10 µM; KCNQ2 cells, FluxOR thallium flux fluorescence; shares compounds with KCNQ1 inh; AID 651746, 2012; 71% of 1,600 active;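 active means mean percent inhibition of the KCNQ2 thallium signal more than 5 SD above the buffer-only control wells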;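 further: KCNQ2 expressed in CHO cells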
KCNQ1 KCNE1 spec – KCNQ1/KCNE1 channel inhibition, selectivity assay for KCNQ1 inhibitor project, CHO-K1 cells, thallium flux, FluxOR | shares compounds with KCNQ1 inh | FluxOR thallium flux fluorescence | inhibition, % at 10 µM | 77% of 1,600 active | AID 652147, 2013;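 active means mean percent inhibition of duplicate wells above the buffer-only control mean plus 3 SD of those controls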
Of the large screens only hits and unclear results are named; the others gave an inactive call (follow-up assays come after a bar, where shown).

COc1ccc2nc(C)cc(NCc3ccc(F)cc3)c2c1	KCNQ1 inh 7, KCNK9 block -6.86 | KCNQ1 inh valid 87.5 | CHO KCNQ1 ctr inactive | KCNQ1 ephys val inactive | KCNQ2 spec inactive | KCNQ1 KCNE1 spec 123.5%
Fc1cccc(NC(=S)NC2CCCCCCC2)c1	KCNQ1 inh 8 | KCNQ1 inh valid 105 | CHO KCNQ1 ctr inactive | KCNQ1 ephys val active | KCNQ2 spec 75% | KCNQ1 KCNE1 spec 88%
CCOc1ccc(NC(=S)Nc2ccc(OCC)cc2)cc1	none
CCCc1ccc(-c2cc(C(=O)N3CCN(c4ccccn4)CC3)c3ccccc3n2)cc1	KCNQ1 inh 9 | KCNQ1 inh valid 89 | CHO KCNQ1 ctr inactive | KCNQ1 ephys val inactive | KCNQ2 spec 114% | KCNQ1 KCNE1 spec 104%
Oc1ccc(N=Nc2n[nH]c(-c3ccccc3)n2)cc1	none
COc1ccccc1OCC(=O)Nc1cc(Cl)ccc1N1CCCCC1	none (no result: KCNQ1 act, KCNQ1 inh, hERG protect, KCNK9 block)
Cn1ncc(Br)c1NC(=O)Nc1ccc(OC(F)(F)F)cc1	KCNQ1 inh 8 | KCNQ1 inh valid 79.0 | CHO KCNQ1 ctr inactive | KCNQ2 spec 132.0% | KCNQ1 KCNE1 spec inactive
COc1ccc(-c2cc(=NC(CC(C)C)C(=O)O)c3cc(C)ccc3o2)cc1 (stereo unspecified)	KCNQ1 inh 9 | KCNQ1 inh valid 70.0 | CHO KCNQ1 ctr inactive | KCNQ2 spec inactive | KCNQ1 KCNE1 spec 54.0%
O=C(Nc1ccc(Br)cc1)Nc1cnccn1	KCNQ1 inh 7 | KCNQ1 inh valid inactive | CHO KCNQ1 ctr inactive | KCNQ2 spec inactive | KCNQ1 KCNE1 spec inactive
CC(C)c1ccc(-c2cc(C(=O)N3CCOCC3)c3cc(Br)ccc3n2)cc1	KCNQ1 inh 6 | KCNQ1 inh valid 40 | CHO KCNQ1 ctr inactive | KCNQ2 spec 131% | KCNQ1 KCNE1 spec inactive
O=C(C1CCN(S(=O)(=O)c2cccc3nsnc23)CC1)N1CCc2ccccc21	none
CCCCNC(=S)Nc1ccc(C(F)(F)F)cc1	KCNQ1 inh 8 | KCNQ1 inh valid 32 | CHO KCNQ1 ctr inactive | KCNQ2 spec inactive | KCNQ1 KCNE1 spec inactive
CCCc1ccc(C(C)NC(=S)NC2CCCCC2)cc1 (stereo unspecified)	KCNQ1 inh 6 | KCNQ1 inh valid 46.0 | CHO KCNQ1 ctr inactive | KCNQ2 spec inactive | KCNQ1 KCNE1 spec inactive
CC(C)Cc1ccc(C(C)C(=O)Nc2cccnc2)cc1 (stereo unspecified)	none
CSc1cccc(CN2CCCC(CO)(Cc3cccc(Cl)c3)C2)c1 (stereo unspecified)	KCNQ1 inh 7 | KCNQ1 inh valid 56.0 | CHO KCNQ1 ctr inactive | KCNQ2 spec 100.7% | KCNQ1 KCNE1 spec 86.5%
CCCCOc1ccc(CSCCN)cc1Cl	KCNQ1 inh 6 | KCNQ1 inh valid 68 | CHO KCNQ1 ctr inactive | KCNQ2 spec inactive | KCNQ1 KCNE1 spec 103%
CCCc1cc(NCc2ccccn2)n2nc(C)c(-c3ccccc3)c2n1	KCNQ1 inh 8 | KCNQ1 inh valid 55.5 | CHO KCNQ1 ctr inactive | KCNQ2 spec 108.3% | KCNQ1 KCNE1 spec 83.5%
